Results published in ChEMBL document CHEMBL3576758, “Creation of Customized Bioactivity within a 14-Membered Macrolide Scaffold: Design, Synthesis, and Biological Evaluation Using a Family-18 Chitinase” (J Med Chem, 2015).
One block for each compound: values may come before it.

Legend:
Chitinase B [1] = biological target: T1, Chitinase B (Serratia marcescens, UniProt P11797); assay: Inhibition of Serratia marcescens chitinase ChiB assessed as reduction in chitinolytic activity using 4MU-(GlcNAc)2 substrate by fluorescence based assay
T1 sequence (P11797 whole entry): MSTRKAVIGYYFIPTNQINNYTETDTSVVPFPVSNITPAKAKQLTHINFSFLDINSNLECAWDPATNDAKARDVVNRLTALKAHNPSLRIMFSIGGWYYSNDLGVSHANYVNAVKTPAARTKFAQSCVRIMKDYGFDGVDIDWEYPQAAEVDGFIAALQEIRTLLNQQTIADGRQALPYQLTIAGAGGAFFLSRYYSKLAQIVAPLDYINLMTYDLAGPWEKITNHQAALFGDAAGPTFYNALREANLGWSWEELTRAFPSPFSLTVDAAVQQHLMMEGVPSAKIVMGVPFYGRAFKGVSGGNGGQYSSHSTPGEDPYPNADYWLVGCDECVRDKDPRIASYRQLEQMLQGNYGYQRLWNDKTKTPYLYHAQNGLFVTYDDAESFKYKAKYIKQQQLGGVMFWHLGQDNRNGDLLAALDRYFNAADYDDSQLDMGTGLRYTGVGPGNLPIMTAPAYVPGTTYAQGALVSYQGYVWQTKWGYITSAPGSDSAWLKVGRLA
Method in brief: (§1)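 Crude SmChiB: supernatant of sonicated E. coli DH5α carrying pMCB7, grown 24 h at 37 °C in LB with ampicillin and 0.5 mM IPTG, then diluted ×40. Enzyme and inhibitors (in MeOH) were mixed in 0.1 M phosphate, pH 7.0, at 37 °C, and 80 μM 4MU(GlcNAc)2 solution was added. Fluorescence (ex 355/em 460 nm) was read every 60 s, with rates corrected for inhibitor quenching. IC50 was taken from sigmoidal dose–response fits.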

Escherichia coli = assay: Antibacterial activity against Escherichia coli NIHJ JC-2 by antimicrobial disk and dilution susceptibility test; assay type: functional
Staphylococcus aureus [2] = assay: Antibacterial activity against methicillin-sensitive Staphylococcus aureus Smith by antimicrobial disk and dilution susceptibility test; assay type: functional
Pseudomonas aeruginosa [3] = assay: Antibacterial activity against Pseudomonas aeruginosa 46001 by antimicrobial disk and dilution susceptibility test; assay type: functional
[4] = tested on: Staphylococcus epidermidis; assay: Antibacterial activity against Staphylococcus epidermidis KUB795 by antimicrobial disk and dilution susceptibility test; assay type: functional
Enterobacter cloacae = assay: Antibacterial activity against Enterobacter cloacae IFO13535 by antimicrobial disk and dilution susceptibility test; assay type: functional
Proteus vulgaris = assay: Antibacterial activity against Proteus vulgaris OX-19 by antimicrobial disk and dilution susceptibility test; assay type: functional
Pseudomonas aeruginosa [5] = assay: Antibacterial activity against Pseudomonas aeruginosa E-2 by antimicrobial disk and dilution susceptibility test; assay type: functional
Serratia marcescens = assay: Antibacterial activity against Serratia marcescens IFO12648 by antimicrobial disk and dilution susceptibility test; assay type: functional
Klebsiella pneumoniae = assay: Antibacterial activity against Klebsiella pneumoniae NCTC 9632 by antimicrobial disk and dilution susceptibility test; assay type: functional
Enterococcus faecalis = assay: Antibacterial activity against Enterococcus faecalis ATCC 29212 by antimicrobial disk and dilution susceptibility test; assay type: functional
[6] = tested on: Acinetobacter calcoaceticus; assay: Antibacterial activity against Acinetobacter calcoaceticus IFO12552 by antimicrobial disk and dilution susceptibility test; assay type: functional
Klebsiella aerogenes = assay: Antibacterial activity against Enterobacter aerogenes NCTC 10006 by antimicrobial disk and dilution susceptibility test; assay type: functional
Citrobacter freundii = assay: Antibacterial activity against Citrobacter freundii ATCC 8090 by antimicrobial disk and dilution susceptibility test; assay type: functional
Staphylococcus aureus [7] = assay: Antibacterial activity against methicillin-sensitive Staphylococcus aureus FDA209P by antimicrobial disk and dilution susceptibility test; assay type: functional
Morganella morganii = assay: Antibacterial activity against Morganella morganii IID Kono by antimicrobial disk and dilution susceptibility test; assay type: functional
Micrococcus luteus = assay: Antibacterial activity against Micrococcus luteus ATCC 9341 by antimicrobial disk and dilution susceptibility test; assay type: functional
Proteus mirabilis = assay: Antibacterial activity against Proteus mirabilis IFO3849 by antimicrobial disk and dilution susceptibility test; assay type: functional
Chitinase B [8] = biological target: T1, Chitinase B; assay: Inhibition of Serratia marcescens chitinase ChiB; method in brief: as §1

Compound: CC[C@H]1OC(=O)[C@H](C)[C@@H](O)[C@H](C)[C@@H](O)[C@](C)(O)C[C@@H](C)[C@@H]2OC(C)(C)O[C@H]([C@H]2C)[C@]1(C)O
- IC50 (Chitinase B [1]): > 300 µM

Compound: CNC(=O)NC(=N)NCCN=[N+]=[N-]
- IC50 (Chitinase B [1]): 7 µM

Compound: CC[C@H]1OC(=O)[C@H](C)[C@@H](O[C@H]2C[C@@](C)(OC)[C@@H](O)[C@H](C)O2)[C@H](C)[C@@H](O[C@@H]2O[C@H](C)C[C@H](N(C)C)[C@H]2O)[C@](C)(O)C[C@@H](C)C(=O)[C@H](C)[C@@H](O)[C@]1(C)O [ERYTHROMYCIN]
- IC50 (Chitinase B [1]): > 300 µM

Compound: C#CCO[C@@H]1[C@@H](C)[C@H](O)[C@@H](C)C(=O)O[C@H](CC)[C@@](C)(O)[C@@H]2OC(C)(C)O[C@H]([C@@H]2C)[C@H](C)C[C@@]1(C)O
- IC50 (Chitinase B [1]): > 300 µM

Compound: CC[C@H]1OC(=O)[C@H](C)[C@@H](O)[C@H](C)[C@@H](O)[C@](C)(O)C[C@@H](C)/C(=N\OCc2cn(CCNC(=N)NC(=O)NC)nn2)[C@H](C)[C@@H](O)[C@]1(C)O
- IC50 (Chitinase B [1]): 24.1 µM

Compound: CC[C@H]1OC(=O)[C@H](C)[C@@H](O)[C@H](C)[C@@H](OCc2cn(CCNC(=N)NC(=O)NC)nn2)[C@](C)(O)C[C@@H](C)[C@@H]2OC(C)(C)O[C@H]([C@H]2C)[C@]1(C)O
- IC50 (Chitinase B [1]): 11.9 µM

Compound: CC(=O)NC(=N)NCCC[C@@H]1NC(=O)[C@H](CCCC(=O)O)NC(=O)[C@H](Cc2c[nH]cn2)N2C(=O)[C@H](C[C@H]2O)NC(=O)[C@H]2CCCN2C1=O [ARGADIN]
- IC50 (Chitinase B [8]): 0.033 µM

Compound: CNC(=O)NC(=N)n1cccn1
- IC50 (Chitinase B [1]): > 300 µM

Further compounds by falling IC50 (Chitinase B [1]), results first:

- IC50 (Chitinase B [1]): 3.3 µM
Compound: CC[C@H]1OC(=O)[C@H](C)[C@@H](OCc2cn(CCNC(=N)NC(=O)NC)nn2)[C@H](C)[C@@H](O)[C@](C)(O)C[C@@H](C)[C@@H]2OC(C)(C)O[C@H]([C@H]2C)[C@]1(C)O

- IC50 (Chitinase B [1]): 0.217 µM
Compound: C#CCO[C@@H]1[C@@H](C)[C@H](OC(=O)NCCCCNC(=N)NC(=O)NC)[C@@H](C)C(=O)O[C@H](CC)[C@@](C)(O)[C@@H]2OC(C)(C)O[C@H]([C@@H]2C)[C@H](C)C[C@@]1(C)O

- IC50 (Chitinase B [1]): 0.09 µM
Compound: CC(=O)N[C@H]1[C@H](O[C@H]2[C@@H](O)[C@@H](NC(C)=O)[C@H](O[C@H]3[C@H](O)[C@H]4N=C(N(C)C)O[C@H]4[C@@H]3CO)O[C@@H]2CO)O[C@H](CO)[C@@H](O)[C@H]1O [ALLOSAMIDIN]

- IC50 (Chitinase B [1]): 0.036 µM
- MIC (Escherichia coli): > 64 µg/mL
- MIC (Staphylococcus aureus [2]): > 64 µg/mL
- MIC (Pseudomonas aeruginosa [3]): > 64 µg/mL
- MIC [4]: > 64 µg/mL
- MIC (Enterobacter cloacae): > 64 µg/mL
- MIC (Proteus vulgaris): > 64 µg/mL
- MIC (Pseudomonas aeruginosa [5]): > 64 µg/mL
- MIC (Serratia marcescens): > 64 µg/mL
- MIC (Klebsiella pneumoniae): > 64 µg/mL
- MIC (Enterococcus faecalis): > 64 µg/mL
- MIC [6]: > 64 µg/mL
- MIC (Klebsiella aerogenes): > 64 µg/mL
- MIC (Citrobacter freundii): > 64 µg/mL
- MIC (Staphylococcus aureus [7]): > 64 µg/mL
- MIC (Morganella morganii): > 64 µg/mL
- MIC (Micrococcus luteus): > 64 µg/mL
- MIC (Proteus mirabilis): > 64 µg/mL
Compound: C#CCO[C@@H]1[C@@H](C)[C@H](OC(=O)NCCCNC(=N)NC(=O)NC)[C@@H](C)C(=O)O[C@H](CC)[C@@](C)(O)[C@@H]2OC(C)(C)O[C@H]([C@@H]2C)[C@H](C)C[C@@]1(C)O
